One assay addresses T1, human 5-HT1A receptors (Homo sapiens, UniProt P08908).
T1 sequence (P08908 1-422): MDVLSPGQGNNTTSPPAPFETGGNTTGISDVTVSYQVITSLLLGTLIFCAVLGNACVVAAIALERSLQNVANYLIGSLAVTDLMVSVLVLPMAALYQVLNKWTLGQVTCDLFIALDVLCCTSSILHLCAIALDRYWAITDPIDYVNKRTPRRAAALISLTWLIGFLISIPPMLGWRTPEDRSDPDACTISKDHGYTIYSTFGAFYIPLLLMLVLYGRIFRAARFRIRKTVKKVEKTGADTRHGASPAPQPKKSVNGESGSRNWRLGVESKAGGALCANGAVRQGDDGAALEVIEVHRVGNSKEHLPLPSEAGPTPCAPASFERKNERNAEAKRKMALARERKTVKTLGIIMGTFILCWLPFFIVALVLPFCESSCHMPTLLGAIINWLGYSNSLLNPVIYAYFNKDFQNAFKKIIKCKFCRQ
Nature of the assay: Saturation isotherm radioligand binding, 5-HT1A receptor. The conditions noted are these: membranes, geometric mean ± SD, n = 3. An outline of the steps: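 HEK293 membranes (5-HT1AR alone or with 5-HT2AR) were prepared by EDTA detachment, hypotonic lysis (5 mM Tris/MgCl2, pH 7.4) and 35,000g spins. They were incubated with [3H]MPPF in 50 mM Tris, pH 7.4, at 25 °C for 1.5 h, with excess NAN-190 defining nonspecific binding. Bound ligand was collected on PEI-treated GF/C filters and counted. Triplicate points; Kd and Bmax came from saturation isotherms, three experiments.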

In assay [1] the target is 5-HT1A and 5-HT2A receptors (Homo sapiens, UniProt P28223). It counts as cell-based. To be noted: 50 nM, 2 hours exposure before TCB-2 alone or TCB-2 and Xaliproden HCl.
Chain of 5-HT1A and 5-HT2A receptors (P28223 whole entry): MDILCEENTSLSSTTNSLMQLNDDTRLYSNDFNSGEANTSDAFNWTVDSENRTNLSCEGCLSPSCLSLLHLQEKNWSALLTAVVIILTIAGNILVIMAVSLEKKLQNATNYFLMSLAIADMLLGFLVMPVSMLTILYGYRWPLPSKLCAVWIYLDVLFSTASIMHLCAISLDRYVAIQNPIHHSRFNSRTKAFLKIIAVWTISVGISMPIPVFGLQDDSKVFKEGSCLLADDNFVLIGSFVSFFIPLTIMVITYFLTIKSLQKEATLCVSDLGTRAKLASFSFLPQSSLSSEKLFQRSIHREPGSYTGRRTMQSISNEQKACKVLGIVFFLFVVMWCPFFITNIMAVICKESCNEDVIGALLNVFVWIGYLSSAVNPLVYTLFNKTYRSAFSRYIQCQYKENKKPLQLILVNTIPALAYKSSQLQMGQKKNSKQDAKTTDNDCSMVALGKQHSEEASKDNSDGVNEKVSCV
For the next assay, the target named is 5-HT2AR (Homo sapiens, UniProt P28223). Briefly: ERK1/2 activation. It counts as cell-based.
Chain of 5-HT2AR (P28223 whole entry): as above
For the next assay, the target named is human 5-HT2A receptors (Homo sapiens, UniProt P28223). Nature of the assay: Saturation isotherm radioligand binding, 5-HT2A receptor. To be noted: membranes, geometric mean ± SD, n = 3. Summed up:
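HEK293 membranes (5-HT2AR alone or with 5-HT1AR) were prepared by EDTA detachment, hypotonic lysis and 35,000g centrifugation. Saturation binding used [3H]MSP (0.3–10 nM) in 50 mM Tris, pH 7.4, for 1.5 h at 25 °C, with excess mianserin defining nonspecific binding. Samples were filtered on PEI-treated GF/C filters and counted by scintillation, with protein measured by BCA. Triplicate points; Kd and Bmax were fitted from isotherms, geometric mean of three experiments.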

The target of another assay is T2, 5-HT1AR (Homo sapiens, UniProt P08908).
T2 sequence (P08908 1-422): T1 sequence (P08908 1-422)
Nature of the assay: ERK1/2 activation. It is filed as cell-based. An outline of the steps: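 HEK293 cells stably expressing human 5-HT1AR (clonal, selected with G418 or hygromycin) were kept in 100 μg/ml selection antibiotic and then serum-starved in serum-free DMEM for at least 24 h. Agonist (10−10–10−4 M) was applied for 5 min; selected concentrations ran 5 min–1 h. Lysates (equal protein) were resolved by 10% SDS-PAGE. Parallel blots were probed for phospho-ERK1/2 and total ERK1/2, read by ECL densitometry with background subtracted. Serum was the positive control.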

The mark [2] stands for this setting: HEK293 cell line 5-HT1A+2AR co-expressing.

Counter-ions that a name gives are not always drawn.

Chain of human 5-HT2A receptors (P28223 whole entry): as above

In general, Kd refers to the free concentration of one partner at which half of the binding sites on the other are occupied at equilibrium, for simple one-to-one binding. Higher therefore signals a looser complex. On human 5-HT1A receptors (setting [2]), `COc1ccccc1N1CCN(CCN(C(=O)c2ccc(F)cc2)c2ccccn2)CC1` [[3H] MPPF, 4-(2′-Methoxy)-phenyl-1-[2′-(N-2″-pyridinyl)-p-fluorobenzamido]ethyl-piperazine] showed a Bmax of 8.37 ± 4.14 pmol/mg and a dissociation constant (Kd) of 0.167 ± 0.013 nM. Also, on human 5-HT1A receptors (HEK293 cell line 5-HT1AR only), the Bmax was found to be 3.07 ± 1.67 pmol/mg and the Kd turned out to be 0.267 ± 0.036 nM.
As for `O=C(c1ccc(F)cc1)C1CCN(CCn2c(=O)[nH]c3ccccc3c2=O)CC1` [Ketanserin], the “Effect on agonist-induced ERK response” value in assay [1] is “switched it from sustained to transient”. The “Fraction of initial ERK activation observed” value on 5-HT2AR (50 nM Ketanserin present, 5-HT2AR clone) is reported as “about half”.
With `CC(N)Cc1c[nH]c2ccc(O)cc12` (stereo not drawn) [α-methyl-5-HT], the “Time-course pattern of ERK activation” value on 5-HT2AR (10μM, HEK293-h5-HT2A) is reported as “sustained ERK activation”.
For `CN1CN(c2ccccc2)C2(CCN(CCCC(=O)c3ccc(F)cc3)CC2)C1=O` [[3H] MSP, [^3H]methylspiperone], the figures for the Bmax at human 5-HT2A receptors (setting [2]) and at human 5-HT2A receptors (HEK293 cell line 5-HT2AR only) were 7.00 ± 1.05 pmol/mg and 4.17 ± 2.28 pmol/mg, respectively. Moreover, the Kd was determined as 0.725 ± 0.199 nM at human 5-HT2A receptors (setting [2]) and 0.246 ± 0.042 nM on human 5-HT2A receptors (HEK293 cell line 5-HT2AR only).
On to `FC(F)(F)c1cccc(C2=CCN(CCc3ccc4ccccc4c3)CC2)c1` [Xaliproden HCl, Xaliproden hydrochloride], for which the “Time-course pattern of ERK1/2 activation” value on 5-HT1AR (5-HT1AR agonist, HEK293 cells) is “transient activation”. Besides, at 5-HT1AR (5-HT1AR cells, dose-response, 5 min), the “Minimal concentration required to obtain observed ERK activation” value came to 100 nM.

The record behind these values is paper PMC2635340 (Neuropharmacology, 2008).
